Laboratory results reported in ChEMBL document CHEMBL4354843, “Structure-Based Design of a Potent and Selective Covalent Inhibitor for SRC Kinase That Targets a P-Loop Cysteine” (J Med Chem, 2020).

Columns and labels:
[1] = molecular target: Serine/threonine-protein kinase 33 (Homo sapiens) (UniProt Q9BYT3); assay: Binding affinity to wild-type human full length STK33 (M1 to L514 residues) expressed in bacterial expression system assessed as residual binding level at 1 uM by Kinomescan method relative to control
[2] = molecular target: Serine/threonine-protein kinase Nek4 (Homo sapiens) (UniProt P51957); assay: Binding affinity to wild-type human full length NEK4 (M1 to F841 residues) expressed in mammalian expression system assessed as residual binding level at 1 uM by Kinomescan method relative to control
In short: (§1)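 KinomeScan, an active site-directed competition binding panel of 468 kinases. The test compound was at 1 μM. The readout is remaining kinase binding as a percentage of the DMSO control. Scores above 35% were treated as weak binding and not listed.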

[3] = molecular target: Protein kinase C iota type (Homo sapiens) (UniProt P41743); assay: Binding affinity to wild-type human partial length PRKCI (H215 to V587 residues) expressed in mammalian expression system assessed as residual binding level at 1 uM by Kinomescan method relative to control
In short: (§2)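 Active-site-directed competition binding panel of 468 kinases (KinomeScan), compound at 1 μM. The read-out is kinase remaining bound, given as a percentage of the DMSO control. […]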

[4] = molecular target: Serine/threonine-protein kinase PLK3 (Homo sapiens) (UniProt Q9H4B4); assay: Binding affinity to wild-type human partial length PLK3 (A42 to L334 residues) expressed in mammalian expression system assessed as residual binding level at 1 uM by Kinomescan method relative to control
[5] = molecular target: Fibroblast growth factor receptor 1 (Homo sapiens, UniProt P11362); assay: Inhibition of recombinant human His-tagged FGFR1 (308 to 731 residues) expressed in baculovirus expression system using tyrosine-4 peptide as substrate incubated for 1 hr by Z'-LYTE assay
[6] = molecular target: Serine/threonine-protein kinase B-raf (Homo sapiens) (UniProt P15056); assay: Binding affinity to wild-type human partial length BRAF (S429 to E741 residues) expressed in mammalian expression system assessed as residual binding level at 1 uM by Kinomescan method relative to control
[7] = molecular target: Casein kinase I isoform epsilon (Homo sapiens) (UniProt P49674); assay: Binding affinity to wild-type human full length CSNK1E (M1 to K416 residues) expressed in bacterial expression system assessed as residual binding level at 1 uM by Kinomescan method relative to control
In short: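 Active-site-directed KinomeScan competition binding panel covering 468 kinases, compound tested at 1 μM. Each readout is the kinase signal remaining with compound, expressed as a percentage of the DMSO control. […]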

[8] = molecular target: Wee1-like protein kinase 2 (Homo sapiens) (UniProt P0C1S8); assay: Binding affinity to wild-type human partial length WEE2 (M204 to K492 residues) expressed in bacterial expression system assessed as residual binding level at 1 uM by Kinomescan method relative to control
[9] = molecular target: Serine/threonine-protein kinase TNNI3K (Homo sapiens) (UniProt Q59H18); assay: Binding affinity to wild-type human full length TNNI3K (M1 to S835 residues) expressed in bacterial expression system assessed as residual binding level at 1 uM by Kinomescan method relative to control; in short: as §1
[10] = molecular target: Transient receptor potential cation channel subfamily M member 6 (Homo sapiens) (UniProt Q9BX84); assay: Binding affinity to wild-type human partial length TRPM6 (Q1723 to I1998 residues) expressed in mammalian expression system assessed as residual binding level at 1 uM by Kinomescan method relative to control
In short: (§3)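 Active site-directed competition binding panel (KinomeScan, 468 kinases). Test compound at 1 μM. Read-out is kinase binding remaining versus DMSO control, expressed as percent of control. Scores above 35% are treated as weak binding.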

[11] = molecular target: Dual specificity mitogen-activated protein kinase kinase 7 (Homo sapiens) (UniProt O14733); assay: Binding affinity to wild-type human full length MKK7 (M1 to R419 residues) expressed in mammalian expression system assessed as residual binding level at 1 uM by Kinomescan method relative to control; in short: as §1
[12] = molecular target: Ephrin type-B receptor 3 (Homo sapiens) (UniProt P54753); assay: Binding affinity to wild-type human partial length EPHB3 (Q599 to T928 residues) expressed in bacterial expression system assessed as residual binding level at 1 uM by Kinomescan method relative to control; in short: as §2
[13] = molecular target: Death-associated protein kinase 3 (Homo sapiens) (UniProt O43293); assay: Binding affinity to wild-type human partial length DAPK3 (M1 to A277 residues) expressed in bacterial expression system assessed as residual binding level at 1 uM by Kinomescan method relative to control
[14] = molecular target: NT-3 growth factor receptor (Homo sapiens) (UniProt Q16288); assay: Binding affinity to wild-type human partial length TRKC (Q531 to G825 residues) expressed in mammalian expression system assessed as residual binding level at 1 uM by Kinomescan method relative to control
[15] = molecular target: Serine/threonine-protein kinase PAK 6 (Homo sapiens) (UniProt Q9NQU5); assay: Binding affinity to wild-type human partial length PAK6 (N298 to C681 residues) expressed in bacterial expression system assessed as residual binding level at 1 uM by Kinomescan method relative to control; in short: as §2
[16] = molecular target: Phosphatidylinositol 5-phosphate 4-kinase type-2 gamma (Homo sapiens) (UniProt Q8TBX8); assay: Binding affinity to wild-type human partial length PIP5K2C (M1 to A421 residues) expressed in mammalian expression system assessed as residual binding level at 1 uM by Kinomescan method relative to control
[17] = molecular target: Bone morphogenetic protein receptor type-1A (Homo sapiens) (UniProt P36894); assay: Binding affinity to wild-type human partial length BMPR1A (Q214 to I532 residues) expressed in bacterial expression system assessed as residual binding level at 1 uM by Kinomescan method relative to control
[18] = molecular target: Vascular endothelial growth factor receptor 2 (Homo sapiens) (UniProt P35968); assay: Binding affinity to wild-type human partial length VEGFR2 (R787 to P1253 residues) expressed in mammalian expression system assessed as residual binding level at 1 uM by Kinomescan method relative to control; in short: as §3
[19] = molecular target: 1-phosphatidylinositol 3-phosphate 5-kinase (Homo sapiens) (UniProt Q9Y2I7); assay: Binding affinity to wild-type human partial length PIKFYVE (F1512 to C2098 residues) expressed in mammalian expression system assessed as residual binding level at 1 uM by Kinomescan method relative to control
[20] = molecular target: Serine/threonine-protein kinase LATS1 (Homo sapiens) (UniProt O95835); assay: Binding affinity to wild-type human partial length LATS1 (Q678 to V1130 residues) expressed in bacterial expression system assessed as residual binding level at 1 uM by Kinomescan method relative to control
[21] = tested on: Receptor-type tyrosine-protein kinase FLT3 (Homo sapiens), P36888 [D835V]; assay: Binding affinity to human partial length FLT3 D835V mutant (V592 to Y969 residues) expressed in bacterial expression system assessed as residual binding level at 1 uM by Kinomescan method relative to control
In short: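 KinomeScan active site-directed competition binding panel (468 kinases), compound tested at 1 μM. Result expressed as remaining kinase signal versus DMSO control (percent of control).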

Chain of Serine/threonine-protein kinase LATS1 (Homo sapiens) (O95835 whole entry, the tested form may be a part): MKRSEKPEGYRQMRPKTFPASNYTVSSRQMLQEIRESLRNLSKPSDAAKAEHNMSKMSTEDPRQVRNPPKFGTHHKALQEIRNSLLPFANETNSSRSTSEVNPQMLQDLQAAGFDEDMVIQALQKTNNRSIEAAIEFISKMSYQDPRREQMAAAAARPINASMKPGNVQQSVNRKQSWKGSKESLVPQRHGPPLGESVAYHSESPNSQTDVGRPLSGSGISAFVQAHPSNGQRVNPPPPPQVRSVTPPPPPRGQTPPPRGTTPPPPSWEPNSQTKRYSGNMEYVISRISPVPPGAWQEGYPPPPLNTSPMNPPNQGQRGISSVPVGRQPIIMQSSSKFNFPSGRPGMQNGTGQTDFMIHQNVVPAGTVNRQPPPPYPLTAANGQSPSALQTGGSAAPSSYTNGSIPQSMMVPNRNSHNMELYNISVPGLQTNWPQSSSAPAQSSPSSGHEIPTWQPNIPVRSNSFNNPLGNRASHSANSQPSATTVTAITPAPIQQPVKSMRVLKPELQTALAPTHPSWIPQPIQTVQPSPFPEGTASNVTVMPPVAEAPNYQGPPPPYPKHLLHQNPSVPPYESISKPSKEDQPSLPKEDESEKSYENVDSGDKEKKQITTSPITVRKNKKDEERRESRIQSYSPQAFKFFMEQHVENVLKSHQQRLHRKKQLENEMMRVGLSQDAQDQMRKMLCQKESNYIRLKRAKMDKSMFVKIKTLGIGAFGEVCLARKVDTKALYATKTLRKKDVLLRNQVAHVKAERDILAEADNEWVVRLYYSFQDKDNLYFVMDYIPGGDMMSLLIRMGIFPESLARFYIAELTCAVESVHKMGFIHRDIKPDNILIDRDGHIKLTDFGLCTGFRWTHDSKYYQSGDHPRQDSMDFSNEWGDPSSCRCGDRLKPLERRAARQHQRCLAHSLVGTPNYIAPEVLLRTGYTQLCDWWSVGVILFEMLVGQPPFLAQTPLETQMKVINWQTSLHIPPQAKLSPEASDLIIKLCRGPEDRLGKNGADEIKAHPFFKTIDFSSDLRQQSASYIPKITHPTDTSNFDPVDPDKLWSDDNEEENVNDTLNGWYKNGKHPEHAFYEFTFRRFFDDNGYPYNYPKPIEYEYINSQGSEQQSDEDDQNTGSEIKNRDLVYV
Chain of Serine/threonine-protein kinase Nek4 (Homo sapiens) (P51957 whole entry, looked up, the tested form may be a part): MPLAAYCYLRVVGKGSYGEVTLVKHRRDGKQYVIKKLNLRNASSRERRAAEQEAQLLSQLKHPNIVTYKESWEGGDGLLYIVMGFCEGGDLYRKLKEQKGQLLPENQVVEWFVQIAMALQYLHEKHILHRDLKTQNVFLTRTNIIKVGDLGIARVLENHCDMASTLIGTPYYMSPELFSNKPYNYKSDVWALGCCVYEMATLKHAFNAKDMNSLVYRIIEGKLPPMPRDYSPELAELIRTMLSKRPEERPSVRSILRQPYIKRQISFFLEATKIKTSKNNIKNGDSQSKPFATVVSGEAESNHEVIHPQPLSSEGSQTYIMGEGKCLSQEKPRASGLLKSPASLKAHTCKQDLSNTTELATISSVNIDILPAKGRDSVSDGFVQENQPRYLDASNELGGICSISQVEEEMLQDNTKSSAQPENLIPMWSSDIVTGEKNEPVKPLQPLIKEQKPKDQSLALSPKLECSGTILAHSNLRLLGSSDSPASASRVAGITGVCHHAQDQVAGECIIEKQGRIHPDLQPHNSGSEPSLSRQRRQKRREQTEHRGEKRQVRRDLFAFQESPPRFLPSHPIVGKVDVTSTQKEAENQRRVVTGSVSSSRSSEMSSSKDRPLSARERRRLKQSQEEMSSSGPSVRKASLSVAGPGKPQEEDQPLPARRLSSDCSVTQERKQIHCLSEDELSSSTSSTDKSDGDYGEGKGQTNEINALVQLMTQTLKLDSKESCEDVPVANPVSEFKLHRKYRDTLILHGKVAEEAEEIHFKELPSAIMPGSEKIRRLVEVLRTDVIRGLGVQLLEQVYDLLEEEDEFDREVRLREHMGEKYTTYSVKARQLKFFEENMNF
Chain of Serine/threonine-protein kinase PLK3 (Homo sapiens) (Q9H4B4 whole entry, looked up, the tested form may be a part): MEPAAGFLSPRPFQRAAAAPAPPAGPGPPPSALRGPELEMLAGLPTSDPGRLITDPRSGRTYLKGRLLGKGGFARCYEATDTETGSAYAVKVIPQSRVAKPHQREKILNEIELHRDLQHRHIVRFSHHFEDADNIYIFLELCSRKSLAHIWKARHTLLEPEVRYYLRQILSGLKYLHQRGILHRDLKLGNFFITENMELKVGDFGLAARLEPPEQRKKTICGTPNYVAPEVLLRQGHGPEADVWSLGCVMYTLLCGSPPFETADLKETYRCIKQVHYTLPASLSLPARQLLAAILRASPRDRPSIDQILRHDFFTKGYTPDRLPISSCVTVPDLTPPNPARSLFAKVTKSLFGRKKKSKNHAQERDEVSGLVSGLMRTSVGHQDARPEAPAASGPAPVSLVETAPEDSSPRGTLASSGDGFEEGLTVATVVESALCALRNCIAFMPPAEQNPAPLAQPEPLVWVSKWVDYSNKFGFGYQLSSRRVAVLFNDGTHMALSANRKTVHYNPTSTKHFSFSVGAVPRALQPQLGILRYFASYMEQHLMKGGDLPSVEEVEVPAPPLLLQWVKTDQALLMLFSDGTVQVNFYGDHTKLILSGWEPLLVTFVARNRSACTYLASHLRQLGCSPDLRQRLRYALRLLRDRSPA
Chain of Protein kinase C iota type (Homo sapiens) (P41743 whole entry, the tested form may be a part): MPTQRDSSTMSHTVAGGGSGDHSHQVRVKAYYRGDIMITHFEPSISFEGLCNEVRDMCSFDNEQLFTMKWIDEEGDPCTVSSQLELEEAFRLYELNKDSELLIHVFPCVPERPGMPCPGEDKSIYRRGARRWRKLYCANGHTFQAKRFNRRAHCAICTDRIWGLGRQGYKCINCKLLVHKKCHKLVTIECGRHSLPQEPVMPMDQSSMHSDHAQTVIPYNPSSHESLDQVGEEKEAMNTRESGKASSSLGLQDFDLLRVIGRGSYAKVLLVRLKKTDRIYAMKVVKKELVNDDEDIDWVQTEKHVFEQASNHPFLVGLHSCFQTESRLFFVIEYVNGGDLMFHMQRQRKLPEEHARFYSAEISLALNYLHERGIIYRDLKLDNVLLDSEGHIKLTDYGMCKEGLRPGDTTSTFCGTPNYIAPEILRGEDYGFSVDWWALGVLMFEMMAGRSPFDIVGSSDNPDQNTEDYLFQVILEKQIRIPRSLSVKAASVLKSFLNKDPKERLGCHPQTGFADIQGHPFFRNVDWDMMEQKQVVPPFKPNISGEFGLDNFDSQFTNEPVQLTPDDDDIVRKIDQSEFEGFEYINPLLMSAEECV
Chain of Phosphatidylinositol 5-phosphate 4-kinase type-2 gamma (Homo sapiens) (Q8TBX8 whole entry, the tested form may be a part): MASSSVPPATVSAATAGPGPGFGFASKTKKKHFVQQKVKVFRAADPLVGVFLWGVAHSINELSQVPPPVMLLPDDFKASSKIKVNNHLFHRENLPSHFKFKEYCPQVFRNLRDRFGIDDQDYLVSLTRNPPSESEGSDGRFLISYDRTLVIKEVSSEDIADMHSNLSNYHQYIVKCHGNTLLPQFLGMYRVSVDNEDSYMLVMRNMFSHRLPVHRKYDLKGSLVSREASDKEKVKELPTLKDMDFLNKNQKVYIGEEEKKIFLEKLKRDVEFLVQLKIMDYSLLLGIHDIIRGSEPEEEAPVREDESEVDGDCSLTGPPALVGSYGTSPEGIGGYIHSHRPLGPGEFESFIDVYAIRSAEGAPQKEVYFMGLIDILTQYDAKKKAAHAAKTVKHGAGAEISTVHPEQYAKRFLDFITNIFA
Chain of Fibroblast growth factor receptor 1 (P11362 whole entry, the tested form may be a part): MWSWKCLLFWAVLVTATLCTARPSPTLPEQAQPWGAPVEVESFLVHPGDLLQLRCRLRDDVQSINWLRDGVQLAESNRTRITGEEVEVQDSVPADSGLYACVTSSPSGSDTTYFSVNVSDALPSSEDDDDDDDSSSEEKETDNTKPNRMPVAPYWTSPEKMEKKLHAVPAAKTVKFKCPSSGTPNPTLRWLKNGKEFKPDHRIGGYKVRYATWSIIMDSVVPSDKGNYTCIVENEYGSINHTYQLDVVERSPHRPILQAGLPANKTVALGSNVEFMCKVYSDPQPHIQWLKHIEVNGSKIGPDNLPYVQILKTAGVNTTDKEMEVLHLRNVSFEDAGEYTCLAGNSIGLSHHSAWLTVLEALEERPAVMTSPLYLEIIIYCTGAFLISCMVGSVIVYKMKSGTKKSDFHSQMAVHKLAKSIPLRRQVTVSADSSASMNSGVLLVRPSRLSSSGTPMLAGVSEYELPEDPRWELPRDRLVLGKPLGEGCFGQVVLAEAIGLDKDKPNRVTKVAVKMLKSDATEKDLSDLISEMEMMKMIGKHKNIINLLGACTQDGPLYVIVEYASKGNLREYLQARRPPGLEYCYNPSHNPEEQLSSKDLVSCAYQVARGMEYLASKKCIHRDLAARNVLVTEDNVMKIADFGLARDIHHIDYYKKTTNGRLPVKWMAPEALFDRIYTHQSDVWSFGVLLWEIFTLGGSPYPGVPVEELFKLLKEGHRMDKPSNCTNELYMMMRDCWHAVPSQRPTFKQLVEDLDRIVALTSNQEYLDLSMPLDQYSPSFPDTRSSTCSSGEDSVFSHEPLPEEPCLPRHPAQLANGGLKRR
Chain of Serine/threonine-protein kinase 33 (Homo sapiens) (Q9BYT3 whole entry, looked up, the tested form may be a part): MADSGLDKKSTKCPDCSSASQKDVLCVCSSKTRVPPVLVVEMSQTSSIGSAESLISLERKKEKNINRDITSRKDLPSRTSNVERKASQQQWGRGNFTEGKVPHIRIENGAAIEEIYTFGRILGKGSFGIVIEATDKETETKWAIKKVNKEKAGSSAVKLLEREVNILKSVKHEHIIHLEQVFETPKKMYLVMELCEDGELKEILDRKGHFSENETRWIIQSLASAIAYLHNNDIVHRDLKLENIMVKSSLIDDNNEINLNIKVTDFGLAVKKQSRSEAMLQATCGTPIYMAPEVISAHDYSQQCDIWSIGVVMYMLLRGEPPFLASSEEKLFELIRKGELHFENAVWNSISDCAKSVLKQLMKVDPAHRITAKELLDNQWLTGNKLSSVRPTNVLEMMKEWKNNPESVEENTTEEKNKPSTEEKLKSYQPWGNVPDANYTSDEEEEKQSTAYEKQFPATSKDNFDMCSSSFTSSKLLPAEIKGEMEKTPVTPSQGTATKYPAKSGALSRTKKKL

In the case of C=CC(=O)Nc1ccccc1Nc1nc(Nc2ccc(N3CCN(C)CC3)cc2)ncc1C(=O)Nc1c(C)cccc1Cl, the Activity [1] is reported as 100%, the Activity [2] is reported as 94% and the Activity [3] is reported as 94%. It also gave an Activity [4] of 100%, an IC50 [5] of 8.34 µM and an Activity [6] of 100%. The Activity [7] was 100%, the Activity [8] was 100% and the Activity [9] was 83%. For the same compound, the Activity [10] was 81%, the Activity [11] was 96% and the Activity [12] was 97%. For the same compound, the Activity [13] was 100%, the Activity [14] was 100% and the Activity [15] was 81%. For the same compound, the Activity [16] was 100%, the Activity [17] was 100% and the Activity [18] was 94%. For the same compound, the Activity [19] was 100%, the Activity [20] was 100% and the Activity [21] was 91%.
